TRPC4 block = blocks the mouse TRPC4 cation channel; 0.39% of 300,000 active; Q9QUQ5; AID 2247; B-score at 10 µM; HEK293 TRPC4beta/mu-opioid, DAMGO-evoked Fluo4 calcium flux; hits give low values;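 active means B-score over 3 SD under the library average, no early fluorescence shift, positive overall ratio signal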
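material = TRPC4beta/mu-opioid receptor HEK293 cell line | probe or stimulus = sequential submaximal and maximal DAMGO stimulation | compound dosing = one concentration per compound | measured by = Fluo4 Ca2+ flux fluorescence | evaluation = integrated fluorescence ratio relative to baseline, converted to per-well B score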
TRPC6 activator = activators of mouse TRPC6 channel; Q61143; HEK293-TRPC6 membrane potential dye fluorescence; hits give high values; B-score at 10 µM; 0.13% of 310,000 active; AID 2550;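 active means B-score of the integrated fluorescence ratio above library mean plus 3 SD, and starting fluorescence ratio within library mean plus 5 SD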;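 further: higher score means more depolarization so channel activation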
Yeast superoxide = lowers age-related superoxide in aged yeast cells; S. cerevisiae aged cells, superoxide DHE fluorescence; hits give low values; 0.18% of 330,000 active; AID 2690; superoxide response (% of plate mean), % at 10 µM;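 active means superoxide response under a set limit, about three screen SD below normal, cut at about 65% in these data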;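 further: yeast aged for seven days with compound at 30 °C before DHE staining; 100% = average MFI of all compound-treated wells on the plate with controls excluded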
TRPC6 inh = mouse TRPC6 channel inhibition. Q61143. 1.1% of 310,000 active. B-score at 10 µM. HEK293-TRPC6, membrane potential dye, ACh-evoked depolarization; hits give low values. AID 2553;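 active means B-score under library mean minus 3 SD, initial fluorescence not abnormally high, positive integrated signal ratio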;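 further: B-score derived from integrated fluorescence ratio over the kinetic read; more negative B-score means stronger inhibition of depolarization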
TRPC4 agonist = activators of mouse TRPC4 channel | Q9QUQ5 | HEK293 TRPC4beta/mu-opioid, Fluo4 calcium fluorescence; hits give high values | B-score at 10 µM | 0.49% of 310,000 active | AID 2237;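 active means B-score above 5 SD of library B-scores, and initial fluorescence ratio not above library mean plus 5 SD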;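 further: positive B-score marks a calcium rise read as TRPC4 activation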
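Test system: HEK293 cells stably co-expressing mouse TRPC4beta and mu-opioid receptor | Schedule: Fluo4 dye loading 45 min at room temperature, 110 s recording | Measured by: Kinetic Fluo4 calcium fluorescence, 5 s baseline at 1 Hz | Evaluation: B score of integrated ratio | Controls: Buffer (low) and maximal DAMGO (high)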
TRPC4 PAM = allosterically enhances the mouse TRPC4 cation channel | B-score at 10 µM | 0.42% of 310,000 active | AID 2227 | HEK293 TRPC4beta/mu-opioid, DAMGO EC20, Fluo-4 Ca2+ flux; hits give high values;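 active means B-score of calcium response area above 5 SD of library B-scores, with initial fluorescence ratio within 5 SD of library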;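 further: B-score of integrated fluorescence ratio over time as area under calcium response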
TRPC4 spec 2 = second check of whether TRPC6 inhibitors also affect mouse TRPC4. AID 2776. 42% of 920 active. shares compounds with TRPC6 inh. HEK293 TRPC4/MOR, membrane potential dye fluorescence; channel activated by saturating DAMGO dose. inhibition, % at 10 µM;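 active means compounds whose fluorescence signal differed from control wells by over 3 SD, either direction, in both duplicate plates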
TRPC4 spec = tests whether TRPC6 inhibitors also affect mouse TRPC4; HEK293 TRPC4/mu-opioid, membrane potential fluorescence; activity change, negative = inhibition, % at 10 µM; 61% of 920 active; shares compounds with TRPC6 inh;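 active means rise or fall in signal beyond 3 SD of buffer-only wells in both replicate plates, either sign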;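 further: integrated kinetic ratio of fluorescence range over baseline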
HEK293 MPD ctr 2-1 = second counter-screen for TRPC6 inhibitors: parental HEK293 cells; shares compounds with TRPC6 inh; parental HEK293 membrane potential dye fluorescence; maximal acetylcholine challenge after compound addition; signal change vs control, % at 10 µM; 31% of 920 active; AID 2779;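 active means membrane potential signal moving either way by over 3 SD of the maximum-effect control, in both duplicate plates, meaning non-specific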
HEK293 MPD ctr-1 = parental HEK293 nonspecific activity of TRPC6 inhibitors; AID 2780; 60% of 920 active; shares compounds with TRPC6 inh; membrane potential signal change, % at 10 µM; parental HEK293 membrane potential dye fluorescence;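 active means membrane potential signal shifting up or down by more than 3 SD of buffer-only wells, on both duplicate plates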
HEK293 MPD ctr-2 = parental HEK293 nonspecific activity of TRPC6 modulators; membrane potential signal change, % at 10 µM; 51% of 2,400 active; membrane potential dye fluorescence; shares compounds with TRPC6 inh;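 active means membrane potential signal moves up or down beyond 5 SD from buffer-only wells, on both duplicate plates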
HEK293 MPD ctr 2-2 = second counter-screen for TRPC6 modulators: effect in parental HEK293 cells. shares compounds with TRPC6 inh. membrane potential dye fluorescence; after compound, maximal acetylcholine stimulation. inhibition, % at 10 µM. 14% of 2,400 active. AID 488926;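 active means membrane potential signal drops by more than 5 SD from the mean control signal, in both duplicate plates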;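 further: plate controls were acetylcholine ECmax control wells for no effect and buffer only wells for full effect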
TRPC4 ctr mod = mouse TRPC4 off-target activity of TRPC6 modulators | shares compounds with TRPC6 inh | HEK293 TRPC4/mu-opioid, membrane potential fluorescence | percent change from control (negative = decrease, positive = increase), % at 10 µM | 69% of 2,400 active | AID 488927;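 active means membrane potential signal moved up or down beyond 5 SD of buffer control wells, in both duplicate plates, actives on both sides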;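 further: plate controls were assay buffer wells for no effect and DAMGO maximal-effect wells for full effect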
TRPC4/MOR inh 2 = second check of whether TRPC6 modulators also affect mouse TRPC4; shares compounds with TRPC6 inh; HEK293 TRPC4/mu-opioid, membrane potential dye fluorescence; stimulated with maximal-effect DAMGO; inhibition, % at 10 µM; 55% of 2,400 active; AID 488928;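 active means drop in membrane potential signal beyond 5 SD of the control wells in both duplicate plates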;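 further: TRPC4 counter screen for TRPC6 hits run under conditions tuned for TRPC6 not TRPC4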
TRPC6 inh conf = confirmation of mouse TRPC6 inhibitors; shares compounds with TRPC6 inh; HEK293-TRPC6, membrane potential dye, ACh-evoked depolarization; inhibition, % at 10 µM; 43% of 3,300 active;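 active means fluorescence ratio falls more than 5 SD below the full-stimulation control mean, in both duplicate runs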;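 further: integrated fluorescence ratio of peak minus minimum over baseline after agonist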
TRPC6 act confirm = confirmation of mouse TRPC6 activators; shares compounds with TRPC6 inh; HEK293-TRPC6 membrane potential dye fluorescence, FDSS; activation, % at 10 µM; 11% of 2,800 active; AID 488961;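 active means ratio signal rise beyond 5 SD above unstimulated control wells' mean, seen in both duplicate runs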;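 further: plate controls were buffer EC0 wells for no effect and acetylcholine ECmax response for full effect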
An asterisk follows results filed as active; i = inactive; x = not tested or not shown. Rows were chosen to be rich in hits. Some 2.3% of all compounds tested hit in one or more screens of this group.

SMILES	TRPC4 block	TRPC6 activator	Yeast superoxide	TRPC6 inh	TRPC4 agonist	TRPC4 PAM	HEK293 MPD ctr-2	HEK293 MPD ctr 2-2	TRPC4 ctr mod	TRPC4/MOR inh 2	TRPC6 inh conf	TRPC6 act confirm	others
O=S1(=O)NC(=NC2CCCCCC2)c2ccccc21	i	i	104	i	i	i	x	x	x	x	x	x
O=C1c2ccccc2C(=O)c2c1ccc1c(=O)n(C3CCCCC3)[nH]c21	i	i	131	-5.1*	i	i	-94%*	i	-20%*	i	i	i
CCCCOC(=O)c1ccc(NC(=O)c2ocnc2C)cc1	i	i	82	-6.7*	i	i	x	x	x	x	i	i	TRPC4 spec 2=i;TRPC4 spec=i;HEK293 MPD ctr 2-1=i;HEK293 MPD ctr-1=i
COc1cccc(CNC(=O)CCC2CCCN(c3cc(C)nc(N4CCCC4)n3)C2)c1 (stereo not given)	i	i	88	-6.1*	i	i	i	i	-9.0%*	43%*	48%*	i
Cc1cc(NCCCN(C)C)n2nc(-c3cccs3)cc2n1	i	i	101	-8.2*	i	12*	-349%*	82%*	-58%*	58%*	69%*	i
CSc1ccccc1NC(=O)c1ccccc1N(Cc1ccccc1)S(C)(=O)=O	i	i	103	-5.2*	i	i	142%*	i	30%*	i	i	x
O=C(OCCN1CCCC1)C1(c2ccccc2)CCCC1	i	i	x	-8*	i	i	x	x	x	x	64%*	x	TRPC4 spec 2=i;TRPC4 spec=9.8%*;HEK293 MPD ctr 2-1=16%*;HEK293 MPD ctr-1=13%*
CCC(=O)N1CCN(c2ccccc2NC(=O)c2cccs2)CC1	i	i	98	i	i	i	x	x	x	x	x	x
CCCCCOC(=O)c1ccc(NC(=O)c2cccc(NC(=O)c3ccccc3C(=O)O)c2)cc1	i	14*	97	i	i	i	i	i	15%*	i	x	200%*
CC(=O)NNC(=O)CSc1nnc(-c2ccccc2)c(-c2ccccc2)n1	i	i	105	i	i	i	x	x	x	x	x	x
COC(=O)c1ccc(-c2noc(CN3CCCCC3c3nccn3C)n2)cc1 (stereo not given)	i	i	96	-5.1*	i	i	164%*	i	38%*	36%*	43%*	x
Cc1cc(C)c(C)c(S(=O)(=O)N2CCN(C)CC2)c1C	i	i	107	i	i	i	x	x	x	x	x	x
Cc1cc(NC(=O)CCN2CC(C)OC(C)C2)ccc1Br (stereo not given)	i	i	105	i	i	i	x	x	x	x	x	x
Cc1cc(/C=c2\sc3nc4ccccc4n3c2=O)c(C)n1-c1ccc(C(=O)O)cc1	i	i	x	i	i	i	x	x	x	x	x	x
COc1cccc(OCC(O)CN2CCC(CN3C(=O)c4cccc5cccc(c45)C3=O)CC2)c1 (stereo not given)	i	i	113	-10*	i	i	x	x	x	x	i	i	TRPC4 spec 2=62%*;TRPC4 spec=-14%*;HEK293 MPD ctr 2-1=i;HEK293 MPD ctr-1=-138%*
CCCc1cc(=O)n2[nH]c(-c3ccc(C)cc3)cc2n1	i	i	91	i	i	i	x	x	x	x	x	x
CCCCN(Cc1ccco1)C(=O)Cn1ncc2c(=O)oc3ccc(C)cc3c21	i	i	103	i	i	i	x	x	x	x	x	x
C/C(=N\NC(=S)Nc1ccccc1C)c1cc2ccccc2o1	i	i	100	i	i	i	x	x	x	x	x	x
Cc1cc(N=Nc2ccccc2)c(NCC(O)C(O)C(O)CO)cc1C (stereo not given)	i	i	120	-8.1*	i	i	x	x	x	x	80%*	i	TRPC4 spec 2=32%*;TRPC4 spec=-30%*;HEK293 MPD ctr 2-1=i;HEK293 MPD ctr-1=-542%*
O=[N+]([O-])c1cccc(C(=Nc2cccc(Cl)c2)NO)c1	i	i	93	-8.8*	i	i	x	x	x	x	i	i	TRPC4 spec 2=i;TRPC4 spec=i;HEK293 MPD ctr 2-1=i;HEK293 MPD ctr-1=i
Oc1cc2ccccc2cc1-c1n[nH]c(=S)o1	i	i	120	i	i	i	x	x	x	x	x	x
COCCCNC(=O)c1ccc(CS(=O)(=O)c2cccc(C(F)(F)F)c2)o1	i	i	94	i	i	i	x	x	x	x	x	x
CC(C)n1c(-c2ccc(N(C)C)cc2)nc2ccccc21	x	x	104	x	x	x	x	x	x	x	x	x
COc1cc(/C=N/NC(=O)C2=NNC(=O)C2C)ccc1O (stereo not given)	i	i	91	i	i	i	x	x	x	x	x	x
O=C(NCc1cccnc1)/C(=C/c1ccc([N+](=O)[O-])cc1)NC(=O)c1ccccc1	x	x	112	x	x	x	x	x	x	x	x	x
CCOc1ccccc1NC(=O)CCn1nc(C)c(S(=O)(=O)N2CCCCC2)c1C	i	i	95	i	i	i	x	x	x	x	x	x
Oc1ccc(Cl)cc1Nc1nc(NCC2CCCO2)c2ccccc2n1 (stereo not given)	i	i	103	i	i	i	x	x	x	x	x	x

Source: PubChem
